Data set [1] concerns the target T1, Gastric inhibitory polypeptide receptor (Homo sapiens, UniProt P48546).
T1 sequence (P48546 whole entry): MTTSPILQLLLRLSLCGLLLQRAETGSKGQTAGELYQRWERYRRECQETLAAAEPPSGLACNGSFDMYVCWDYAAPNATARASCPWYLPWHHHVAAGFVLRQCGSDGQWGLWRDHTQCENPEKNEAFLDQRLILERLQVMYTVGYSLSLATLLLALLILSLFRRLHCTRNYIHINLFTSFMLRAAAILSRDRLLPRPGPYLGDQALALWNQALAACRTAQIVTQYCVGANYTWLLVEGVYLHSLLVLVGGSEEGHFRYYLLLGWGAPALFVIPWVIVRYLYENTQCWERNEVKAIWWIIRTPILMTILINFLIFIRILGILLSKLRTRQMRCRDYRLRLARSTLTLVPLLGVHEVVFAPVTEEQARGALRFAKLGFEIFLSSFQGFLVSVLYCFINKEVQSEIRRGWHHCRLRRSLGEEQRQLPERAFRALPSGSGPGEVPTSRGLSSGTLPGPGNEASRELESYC
In words: Agonist activity at human GIP receptor expressed in HEK293 cells assessed as cAMP accumulation after 30 mins by HTRF assay. The class given is functional, cell-based.

Data set [2] concerns the target T2, Glucagon-like peptide 1 receptor (Homo sapiens, UniProt P43220). In words: Displacement of [125I]GLP-1 from human GLP1R expressed in HEK293 cell membranes after 180 mins by microbeta counting method. In short, it runs like this:
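Membranes from HEK-293 cells expressing human GLP-1 receptor (1 μg protein/well) were coated on WGA SPA beads. […] The buffer was HEPES pH 7.4 with EDTA, NaCl, MgCl2, CaCl2, protease inhibitors and 0.1% BSA. Plates were read after a 180 min delay.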
Background: In a radioligand displacement assay an active substance lowers the binding of a labelled ligand.

The species named for data set [3] is Homo sapiens. In words: Selectivity ratio of EC50 for human glucagon receptor expressed in HEK293 cells to EC50 for human GLP1R expressed in HEK293 cells. The class given is cell-based. A digest of the protocol: (§1)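 HEK293 lines stably expressing human or monkey receptor were detached with accutase. Cells were resuspended at 400 000 cells/mL in HBSS/20 mM HEPES/0.1% BSA/2 mM IBMX and exposed to peptide for 30 min at room temperature. cAMP was read by HTRF (665/620 nm) after 1 h lysis.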

The species entered for data set [4] is Homo sapiens. In words: Selectivity ratio of EC50 for human GIP receptor expressed in HEK293 cells to EC50 for human GLP1R expressed in HEK293 cells. The class given is cell-based. In short, it runs like this:
as §1

Data set [5] concerns the target Glucagon receptor (Homo sapiens, UniProt P47871). In words: Agonist activity at human glucagon receptor expressed in HEK293 cells assessed as cAMP accumulation after 30 mins by HTRF assay. The data set is classed as functional, cell-based. On the technique in general: cAMP levels reflect the balance of adenylyl cyclase and phosphodiesterase activity.
The target in data set [6] is T2, Glucagon-like peptide 1 receptor. In words: Agonist activity at human GLP1R expressed in HEK293 cells assessed as cAMP accumulation after 30 mins by HTRF assay. The data set is classed as functional, cell-based.
Data set [7] can be described thus: Solubility in pH 4.5 acetate buffer at 10 mg/ml after 2 hrs by UPLC-UV analysis.
Data set [8] can be described thus: Solubility in pH 4.5 acetate buffer at 10 mg/ml after 2 hrs in presence of 0.5% phenol by UPLC-UV analysis. The class given is physicochemical. In short, it runs like this: (§2)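 Buffers were 100 mM sodium acetate pH 4.5 or 100 mM sodium phosphate pH 7.4, with or without 0.5% phenol. Solid peptide was dispersed at 10 mg/mL, with content corrected by UPLC-MS and ion chromatography, and gently agitated for 2 h. After centrifugation (15 min, 3000 rcf), the supernatant was diluted 1:10 and quantified by UPLC-UV against a DMSO standard curve.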

The nature of data set [9]: Solubility in pH 4.5 phosphate buffer at 10 mg/ml after 2 hrs in presence of 0.5% phenol by UPLC-UV analysis. The class given is physicochemical.
The nature of data set [10]: Solubility in pH 4.5 acetate buffer at 10 mg/ml after 2 hrs by UPLC-UV analysis. The class given is physicochemical. A digest of the protocol: as §2

As usually defined, the pEC50 is the EC50 on a negative log10 scale, so that one unit is a factor of ten. One may read the pIC50 as the negative decadic logarithm of the IC50, by convention in mol/L. Lower therefore signals a large IC50. One may read the solubility as the dissolved amount per volume that the medium holds.

pEC50, pIC50: −log10 of the molar value. Peptide text beside a SMILES is read from it. Where only a bound is given, the exact number is not on record here.

T2 sequence (P43220 whole entry): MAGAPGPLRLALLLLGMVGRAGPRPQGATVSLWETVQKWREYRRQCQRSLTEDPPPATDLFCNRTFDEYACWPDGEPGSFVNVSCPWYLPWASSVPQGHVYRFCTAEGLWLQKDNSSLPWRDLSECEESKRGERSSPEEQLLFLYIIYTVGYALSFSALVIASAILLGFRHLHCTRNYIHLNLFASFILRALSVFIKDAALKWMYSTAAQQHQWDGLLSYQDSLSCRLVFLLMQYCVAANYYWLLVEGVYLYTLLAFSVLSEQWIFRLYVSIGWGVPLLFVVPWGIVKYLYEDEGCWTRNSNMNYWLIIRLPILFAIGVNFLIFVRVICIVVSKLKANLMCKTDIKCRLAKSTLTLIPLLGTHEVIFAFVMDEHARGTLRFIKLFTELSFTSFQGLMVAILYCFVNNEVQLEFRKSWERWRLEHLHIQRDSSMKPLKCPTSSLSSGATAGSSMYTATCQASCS
Sequence of Glucagon receptor (P47871 whole entry): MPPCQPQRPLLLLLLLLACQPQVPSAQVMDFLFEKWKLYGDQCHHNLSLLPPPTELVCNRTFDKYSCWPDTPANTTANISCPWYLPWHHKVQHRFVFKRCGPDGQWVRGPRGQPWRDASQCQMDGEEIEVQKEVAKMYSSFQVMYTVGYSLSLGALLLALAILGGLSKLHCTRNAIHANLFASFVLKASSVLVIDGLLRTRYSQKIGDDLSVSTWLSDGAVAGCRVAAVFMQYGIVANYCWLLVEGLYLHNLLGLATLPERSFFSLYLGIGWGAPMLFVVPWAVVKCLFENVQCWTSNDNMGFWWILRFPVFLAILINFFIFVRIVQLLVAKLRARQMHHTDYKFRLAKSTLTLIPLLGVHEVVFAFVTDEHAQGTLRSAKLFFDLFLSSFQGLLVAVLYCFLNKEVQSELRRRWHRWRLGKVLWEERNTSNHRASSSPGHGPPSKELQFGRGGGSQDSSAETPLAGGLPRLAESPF

Regarding `CC[C@H](C)[C@H](NC(=O)[C@H](Cc1ccccc1)NC(=O)[C@H](CC(C)C)NC(=O)[C@H](CCCCN)NC(=O)[C@H](C)NC(=O)[C@H](CS)NC(=O)[C@H](CCC(N)=O)NC(=O)[C@H](CCC(=O)O)NC(=O)[C@H](CC(=O)O)NC(=O)[C@H](CC(C)C)NC(=O)[C@H](CCC(N)=O)NC(=O)[C@H](CCCCN)NC(=O)[C@H](CO)NC(=O)[C@H](CC(C)C)NC(=O)[C@@H](N)CC(=O)O)C(=O)N[C@@H](CCC(=O)O)C(=O)N[C@@H](Cc1c[nH]c2ccccc12)C(=O)N[C@@H](CC(C)C)C(=O)N[C@@H](C)C(=O)N[C@@H](C)C(=O)NCC(=O)NCC(=O)N1CCC[C@H]1C(=O)N[C@@H](CO)C(=O)N[C@@H](CO)C(=O)NCC(=O)N[C@@H](C)C(=O)N1CCC[C@H]1C(=O)N1CCC[C@H]1C(=O)N1CCC[C@H]1C(=O)N[C@@H](CS)C(N)=O` (H-DLSKQLDEQCAKLFIEWLAAGGPSSGAPPPC-NH2), the pEC50 in data set [1] was below 4.00. Besides, in [2], the pIC50 is 5.95.

In the case of `CCCCCCCCCCCCCCCCCCC(=O)N[C@@H](CCC(=O)NCCCC[C@H](NC(=O)[C@H](CCC(N)=O)NC(=O)[C@H](CCCCN)NC(=O)[C@H](CO)NC(=O)[C@H](CC(C)C)NC(=O)[C@H](CC(=O)O)NC(=O)[C@H](CO)NC(=O)[C@@H](NC(=O)[C@H](Cc1ccccc1)NC(=O)[C@@H](NC(=O)CNC(=O)[C@H](CCC(N)=O)NC(=O)C(C)(C)NC(=O)[C@@H](N)Cc1cnc[nH]1)[C@@H](C)O)[C@@H](C)O)C(=O)N[C@@H](CC(=O)O)C(=O)N[C@@H](CCC(=O)O)C(=O)N[C@@H](CCC(N)=O)C(=O)N[C@@H](CCCNC(=N)N)C(=O)N[C@@H](C)C(=O)N[C@@H](CCCCN)C(=O)N[C@@H](CC(C)C)C(=O)N[C@@H](Cc1ccccc1)C(=O)N[C@H](C(=O)N[C@@H](CCC(=O)O)C(=O)N[C@@H](Cc1c[nH]c2ccccc12)C(=O)N[C@@H](CC(C)C)C(=O)NC(C)(C)C(=O)N[C@@H](C)C(=O)NCC(=O)NCC(=O)N1CCC[C@H]1C(=O)N[C@@H](CO)C(=O)N[C@@H](CO)C(=O)NCC(=O)N[C@@H](C)C(=O)N1CCC[C@H]1C(=O)N1CCC[C@H]1C(=O)N1CCC[C@H]1C(=O)N[C@@H](CO)C(N)=O)[C@@H](C)CC)C(=O)O`, the results for the Ratio EC50 in data set [3] and in data set [4] were 5 and 73, respectively. For the same molecule, the pEC50 is 11.17 in [5], 9.99 in data set [1] and 11.85 in data set [6].

In the case of `CCCCCCCCCCCCCCCCC(=O)N[C@@H](CCC(=O)N[C@@H](CCC(=O)NCCCC[C@H](NC(=O)[C@H](CCC(N)=O)NC(=O)[C@H](CCCCN)NC(=O)[C@H](CO)NC(=O)[C@H](CC(C)C)NC(=O)[C@H](CC(=O)O)NC(=O)[C@H](CO)NC(=O)[C@@H](NC(=O)[C@H](Cc1ccccc1)NC(=O)[C@@H](NC(=O)CNC(=O)[C@H](CCC(N)=O)NC(=O)C(C)(C)NC(=O)[C@@H](N)Cc1cnc[nH]1)[C@@H](C)O)[C@@H](C)O)C(=O)N[C@@H](CC(=O)O)C(=O)N[C@@H](CCC(=O)O)C(=O)N[C@@H](CCC(N)=O)C(=O)N[C@@H](CCCNC(=N)N)C(=O)N[C@@H](C)C(=O)N[C@@H](CCCCN)C(=O)N[C@@H](CC(C)C)C(=O)N[C@@H](Cc1ccccc1)C(=O)N[C@H](C(=O)N[C@@H](CCC(=O)O)C(=O)N[C@@H](Cc1c[nH]c2ccccc12)C(=O)N[C@@H](CC(C)C)C(=O)NC(C)(C)C(=O)N[C@@H](C)C(=O)NCC(=O)NCC(=O)N1CCC[C@H]1C(=O)N[C@@H](CO)C(=O)N[C@@H](CO)C(=O)NCC(=O)N[C@@H](C)C(=O)N1CCC[C@H]1C(=O)N1CCC[C@H]1C(=O)N1CCC[C@H]1C(=O)N[C@@H](CO)C(N)=O)[C@@H](C)CC)C(=O)O)C(=O)O`, in [3], the Ratio EC50 worked out at 13. The solubility at 2 h in data set [7] is at least 10000 µg/mL; in data set [8] it was 1200 µg/mL; in data set [9], at least 10000 µg/mL; in [10] it was at least 10000 µg/mL. Besides, the figures for the pEC50 in data set [5], in data set [1] and in data set [6] were 10.56, 8.69 and 11.66, respectively.

For the molecule `CC[C@H](C)[C@H](NC(=O)[C@H](Cc1ccccc1)NC(=O)[C@H](CC(C)C)NC(=O)[C@H](CCCCN)NC(=O)[C@H](C)NC(=O)[C@H](CCCNC(=N)N)NC(=O)[C@H](CCC(N)=O)NC(=O)[C@H](CCC(=O)O)NC(=O)[C@H](CC(=O)O)NC(=O)[C@H](CC(C)C)NC(=O)[C@H](CCC(N)=O)NC(=O)[C@H](CCCCN)NC(=O)[C@H](CO)NC(=O)[C@H](CC(C)C)NC(=O)[C@H](CC(=O)O)NC(=O)[C@H](CO)NC(=O)[C@@H](NC(=O)[C@H](Cc1ccccc1)NC(=O)[C@@H](NC(=O)CNC(=O)[C@H](CCC(N)=O)NC(=O)C(C)(C)NC(=O)[C@@H](N)Cc1cnc[nH]1)[C@@H](C)O)[C@@H](C)O)C(=O)N[C@@H](CCC(=O)O)C(=O)N[C@@H](Cc1c[nH]c2ccccc12)C(=O)N[C@@H](CC(C)C)C(=O)NC(C)(C)C(=O)N[C@@H](C)C(=O)NCC(=O)NCC(=O)N1CCC[C@H]1C(=O)N[C@@H](CO)C(=O)N[C@@H](CO)C(=O)NCC(=O)N[C@@H](C)C(=O)N1CCC[C@H]1C(=O)N1CCC[C@H]1C(=O)N1CCC[C@H]1C(=O)N[C@@H](CO)C(N)=O`, in [2], the pIC50 is 7.59.
